Laboratory results published in ChEMBL document CHEMBL1806449, “A class of Trp-Trp-AA-OBzl: Synthesis, in vitro anti-proliferation/in vivo anti-tumor evaluation, intercalation-mechanism investigation and 3D QSAR analysis” (Eur J Med Chem, 2011).
Peptide text beside a SMILES is read from it. * marks the point of attachment. OBn = c1ccc(CO*)cc1

How the values were obtained:
[1] = test system: Mus musculus; assay: Toxicity in ICR mouse xenografted with mouse S180 cells assessed as increase in spleen index at 2 umol/kg; type: organism-based, CCRF S-180; conditions: in vivo
[2] = test system: CCRF S-180; assay: Antiproliferative activity against mouse S180 cells after 48 hrs by MTT assay; type: functional, cell-based; conditions: CCRF S-180, 48 h
[3] = test system: CCRF S-180; assay: Antitumor activity against mouse S180 cells xenografted in ICR mouse assessed as tumor growth inhibition at 8.9 umol/kg, ip administered 1 day after tumor inoculation qd for 7 days; type: functional; conditions: CCRF S-180, ip, read-out: GI
In short: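 Male ICR mice 10–12 weeks; S180 from ascites serially transplanted weekly; 1×10^7 viable cells in 0.2 ml NS implanted s.c. at right oxter; 24 h later randomized (10 per group); daily i.p. 8.9, 0.89 or 0.089 µmol/kg/day in 0.2 ml NS, 7 days; NS and cytarabine controls; sacrificed 24 h after last dose; inhibition % = [1−(Tw/Cw)]×100.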

[4] = test system: HepG2; assay: Antiproliferative activity against human HepG2 cells after 48 hrs by MTT assay; type: functional, cell-based; conditions: HepG2, 48 h
[5] = test system: Mus musculus; assay: Toxicity in ICR mouse xenografted with mouse S180 cells assessed as effect on brain weight at 2 umol/kg; type: organism-based, CCRF S-180; conditions: in vivo
[6] = test system: B16; assay: Antiproliferative activity against mouse B16 cells after 48 hrs by MTT assay; type: functional, cell-based; conditions: B16, 48 h
[7] = test system: Mus musculus; assay: Toxicity in ICR mouse xenografted with mouse S180 cells assessed as effect on kidney weight at 2 umol/kg; type: organism-based, CCRF S-180; conditions: in vivo
[8] = test system: H22; assay: Antiproliferative activity against mouse H22 cells after 48 hrs by MTT assay; type: functional, cell-based; conditions: H22, 48 h
[9] = test system: Mus musculus; assay: Toxicity in ICR mouse xenografted with mouse S180 cells assessed as effect on liver weight at 2 umol/kg; type: organism-based, CCRF S-180; conditions: in vivo
[10] = test system: Mus musculus; assay: Toxicity in ICR mouse xenografted with mouse S180 cells assessed as increase in body weight at 2 umol/kg; type: organism-based, CCRF S-180; conditions: in vivo
[11] = test system: K562; assay: Antiproliferative activity against human K562 cells after 48 hrs by MTT assay; type: functional, cell-based; conditions: K562, 48 h
[12] = test system: Mus musculus; assay: Toxicity in ICR mouse xenografted with mouse S180 cells assessed as effect on brain weight at 8.9 umol/kg; type: organism-based, CCRF S-180; conditions: in vivo
In short: (§1)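 S180-bearing male ICR mice (10–12 weeks; 1×10^7 cells s.c. right oxter; 12 per group), daily i.p. 8.9 µmol/kg for seven days starting 24 h after implantation; NS, cytarabine and doxorubicin controls; liver, brain, kidney weights, spleen index and body-weight gain recorded.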

[13] = test system: Mus musculus; assay: Acute toxicity in ICR mouse assessed as tetanus at 500 mg/kg, ip administered qd for 7 days; type: organism-based; set-up: dose 500 mg/kg, route intraperitoneal; conditions: in vivo, 168 h
[14] = test system: Mus musculus; assay: Toxicity in ICR mouse xenografted with mouse S180 cells assessed as increase in spleen index at 8.9 umol/kg; type: organism-based, CCRF S-180; conditions: in vivo; in short: as §1
[15] = test system: Mus musculus; assay: Acute toxicity in ICR mouse assessed as apparent changes in any organ at 500 mg/kg, ip administered qd for 7 days; type: organism-based; set-up: dose 500 mg/kg, route intraperitoneal; conditions: in vivo, 168 h
[16] = test system: Mus musculus; assay: Acute toxicity in ICR mouse assessed as tremors at 500 mg/kg, ip administered qd for 7 days; type: organism-based; set-up: dose 500 mg/kg, route intraperitoneal; conditions: in vivo, 168 h
[17] = test system: Mus musculus; assay: Acute toxicity in ICR mouse assessed as mortality at 500 mg/kg, ip administered qd for 7 days; type: organism-based; set-up: dose 500 mg/kg, route intraperitoneal; conditions: in vivo, 168 h
[18] = test system: Mus musculus; assay: Toxicity in ICR mouse xenografted with mouse S180 cells assessed as effect on kidney weight at 8.9 umol/kg; type: organism-based, CCRF S-180; conditions: in vivo; in short: as §1
[19] = test system: Mus musculus; assay: Acute toxicity in ICR mouse assessed as jumping at 500 mg/kg, ip administered qd for 7 days; type: organism-based; set-up: dose 500 mg/kg, route intraperitoneal; conditions: in vivo, 168 h
[20] = test system: Mus musculus; assay: Acute toxicity in ICR mouse assessed as twitch at 500 mg/kg, ip administered qd for 7 days; type: organism-based; set-up: dose 500 mg/kg, route intraperitoneal; conditions: in vivo, 168 h
[21] = test system: Mus musculus; assay: Toxicity in ICR mouse xenografted with mouse S180 cells assessed as effect on liver weight at 8.9 umol/kg; type: organism-based, CCRF S-180; conditions: in vivo; in short: as §1
[22] = Acute toxicity in ip dosed ICR mouse assessed as lethal dose; type: organism-based; conditions: in vivo
In short: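 Male ICR mice, 24 weeks old, got a single i.p. injection of 500 mg/kg in 0.2 ml NS (normal saline). They were watched for 7 days for neurotoxic behaviour (tremor, twitch, jumping, tetanus, supination) and for death.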

[23] = test system: Mus musculus; assay: Acute toxicity in ICR mouse assessed as supination at 500 mg/kg, ip administered qd for 7 days; type: organism-based; set-up: dose 500 mg/kg, route intraperitoneal; conditions: in vivo, 168 h
[24] = test system: Mus musculus; assay: Toxicity in ICR mouse xenografted with mouse S180 cells assessed as increase in body weight at 8.9 umol/kg; type: organism-based, CCRF S-180; conditions: in vivo; in short: as §1

| SMILES | IC50 [2] [µM] | inhibition in vivo at 8.9 µmol/kg [3] [%] | IC50 [4] [µM] | IC50 [6] [µM] | IC50 [8] [µM] | IC50 [11] [µM] | Activity [12] [g] | Activity [13] | Activity [14] | Activity [15] | Activity [16] | Activity [17] | Activity [18] [g] | Activity [19] | Activity [20] | Activity [21] [g] | LD50 [22] [mg/kg] | Activity [23] | Activity [24] [g] | further results |
| --- | --- | --- | --- | --- | --- | --- | --- | --- | --- | --- | --- | --- | --- | --- | --- | --- | --- | --- | --- | --- |
| COc1cccc2c1C(=O)c1c(O)c3c(c(O)c1C2=O)C[C@@](O)(C(=O)CO)C[C@@H]3O[C@H]1C[C@H](N)[C@H](O)[C@H](C)O1 [DOXORUBICIN] | 29.2 | 48.2 | 17.5 | 21.5 | 36.5 | 17.2 |  |  |  |  |  |  |  |  |  |  |  |  |  | Activity [1]: 7.31; Activity [5]: 0.25 g; Activity [7]: 0.15 g; Activity [9]: 1.61 g; Activity [10]: 6.12 g |
| N[C@@H](Cc1c[nH]c2ccccc12)C(=O)N[C@@H](Cc1c[nH]c2ccccc12)C(=O)N[C@@H](CCC(=O)O)C(=O)OCc1ccccc1 (H-Trp-Trp-Glu-OBn) | 13.4 | 55.3 | 21 | 20.8 | 13.7 | 11 | 0.27 | Non-toxic | 7.92 | Non-toxic | Non-toxic | Non-toxic | 0.17 | Non-toxic | Non-toxic | 1.86 | > 500 | Non-toxic | 9.94 |  |
| CC[C@H](C)[C@H](NC(=O)[C@H](Cc1c[nH]c2ccccc12)NC(=O)[C@@H](N)Cc1c[nH]c2ccccc12)C(=O)OCc1ccccc1 (H-Trp-Trp-Ile-OBn) | 19.2 | 51.5 | 22.2 | 25.9 | 21.7 | 19.4 | 0.28 | Non-toxic | 8.12 | Non-toxic | Non-toxic | Non-toxic | 0.17 | Non-toxic | Non-toxic | 1.85 | > 500 | Non-toxic | 9.8 |  |
| CSCC[C@H](NC(=O)[C@H](Cc1c[nH]c2ccccc12)NC(=O)[C@@H](N)Cc1c[nH]c2ccccc12)C(=O)OCc1ccccc1 (H-Trp-Trp-Met-OBn) | 49.1 | 16.9 | 52.7 | 65.4 | 49.1 | 41.6 | 0.28 | Non-toxic | 7.69 | Non-toxic | Non-toxic | Non-toxic | 0.16 | Non-toxic | Non-toxic | 1.74 | > 500 | Non-toxic | 8.93 |  |
| C[C@@H](O)[C@H](NC(=O)[C@H](Cc1c[nH]c2ccccc12)NC(=O)[C@@H](N)Cc1c[nH]c2ccccc12)C(=O)OCc1ccccc1 (H-Trp-Trp-Thr-OBn) | 11.8 | 61.2 | 13.7 | 16 | 14 | 12 | 0.3 | Non-toxic | 8.21 | Non-toxic | Non-toxic | Non-toxic | 0.15 | Non-toxic | Non-toxic | 1.81 | > 500 | Non-toxic | 9.99 |  |
| N[C@@H](Cc1c[nH]c2ccccc12)C(=O)N[C@@H](Cc1c[nH]c2ccccc12)C(=O)N1CCC[C@H]1C(=O)OCc1ccccc1 (H-Trp-Trp-Pro-OBn) | 12.5 | 58 | 14.7 | 17.2 | 15.5 | 12.9 | 0.27 | Non-toxic | 8.01 | Non-toxic | Non-toxic | Non-toxic | 0.15 | Non-toxic | Non-toxic | 1.81 | > 500 | Non-toxic | 10.24 |  |
| N[C@@H](Cc1c[nH]c2ccccc12)C(=O)N[C@@H](Cc1c[nH]c2ccccc12)C(=O)NCC(=O)OCc1ccccc1 (H-Trp-Trp-Gly-OBn) | 19.5 | 56.6 | 17.8 | 24.3 | 22.4 | 16.2 | 0.27 | Non-toxic | 8.11 | Non-toxic | Non-toxic | Non-toxic | 0.16 | Non-toxic | Non-toxic | 1.8 | > 500 | Non-toxic | 9.77 |  |
| NC(=O)C[C@H](NC(=O)[C@H](Cc1c[nH]c2ccccc12)NC(=O)[C@@H](N)Cc1c[nH]c2ccccc12)C(=O)OCc1ccccc1 (H-Trp-Trp-Asn-OBn) | 15.5 | 50.6 | 17.9 | 21.3 | 18.7 | 16.3 | 0.27 | Non-toxic | 7.81 | Non-toxic | Non-toxic | Non-toxic | 0.16 | Non-toxic | Non-toxic | 1.82 | > 500 | Non-toxic | 9.96 |  |
